Data taken from ChEMBL document CHEMBL3085699, “Design, synthesis, and biological evaluation of indole-2-carboxamides: a promising class of antituberculosis agents” (J Med Chem, 2013).
≈ marks a conversion by molar mass, not a printed value. Calls of active or inactive are those of the source. The rule behind the calls is not given here.

Tests used:
[1] = Aqueous solubility of the compound at pH 6.8 after 24 hrs by high-throughput equilibrium solubility assay; type: physicochemical; conditions: buffer
Procedure, shortened: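 Miniaturized shake-flask equilibrium method. DMSO stock removed by centrifugal evaporation, aqueous buffer added, shaken 24 h. Plunger pushed through a filter membrane, shaken a further 30 min, and filtrate quantified by HPLC.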

[2] = tested on: Mycobacterium tuberculosis; assay: Antimicrobial activity against Mycobacterium tuberculosis H37Rv ATCC 27294 after 5 days by three-fold serial dilution assay; type: functional; conditions: H37Rv ATCC 27294, 120 h
Procedure, shortened: (§1)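 H37Rv grown in 7H9 broth with 0.05% Tween 80 and 10% ADS. Compounds in 90% DMSO, three-fold serially diluted in duplicate. Early-log culture diluted to OD600 0.02 was added, then incubated at 37 °C for 5 days. Growth read by absorbance. MIC50 (50% growth inhibition) taken from non-linear curve fits. Isoniazid ran as internal control in every assay.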

[3] = Intrinsic clearance in mouse liver microsomes by LC/MS/MS analysis; type: ADME, Microsome; conditions: read-out: CLH
Procedure, shortened: (§2)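 Compound depletion in liver microsomes of the named species, measured by LC/MS/MS. In vitro half-life gave hepatic extraction ratio and predicted metabolic clearance.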

[4] = Cmax in mouse at 25 mg/kg, po by LC/MS analysis; type: ADME, organism-based; design: dose 25 mg/kg, route oral; conditions: in vivo
Procedure, shortened: (§3)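 Mice dosed p.o. at 25 mg/kg (2.5 mg/mL) or i.v. at 5 mg/kg (1 mg/mL). Vehicles varied: propanediol/solutol in pH 4.6 acetate buffer, or microemulsion/Cremophor-based mixes. Blood taken 0.08–24 h (i.v. first point 0.02 h), three mice per time point. Plasma extracted with acetonitrile:methanol:acetic acid and quantified by LC/MS/MS (LLOQ 1–3 ng/mL). Noncompartmental analysis of mean profiles; F from dose-corrected p.o./i.v. AUC.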

[5] = Elimination half life in mouse at 5 mg/kg, iv by LC/MS analysis; type: ADME, organism-based; design: dose 5 mg/kg, route intravenous; conditions: in vivo, read-out: beta t1/2 (converted); procedure, shortened: as §3
[6] = tested on: Mycobacterium tuberculosis; assay: Antitubercular activity against Mycobacterium tuberculosis H37Rv infected in Balb/c mouse model assessed as log CFU reduction at 25 mg/kg, po qd administered for 28 days relative to untreated control; type: functional
Procedure, shortened: (§4)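 Balb/c mice infected intranasally on day 0 with 10^3 H37Rv bacilli. Oral dosing, once daily, 7 days a week for 28 days, began 7 days post-infection at 25 or 75 mg/kg; ethambutol 100 mg/kg served as positive control. Lungs removed aseptically and homogenized. CFU counted by serial dilution plating on 7H11 agar; log lung CFU compared with untreated controls.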

[7] = tested on: Mycobacterium tuberculosis; assay: Antitubercular activity against Mycobacterium tuberculosis H37Rv infected in Balb/c mouse model assessed as log CFU reduction at 75 mg/kg, po qd administered for 28 days relative to untreated control; type: functional; procedure, shortened: as §4
[8] = Oral bioavailability in mouse at 25 mg/kg by LC/MS analysis; type: ADME, organism-based; conditions: in vivo; procedure, shortened: as §3
[9] = Elimination half life in mouse at 25 mg/kg, po by LC/MS analysis; type: ADME, organism-based; design: dose 25 mg/kg, route oral; conditions: in vivo, read-out: beta t1/2 (converted); procedure, shortened: as §3
[10] = AUC (0 to 24 hrs) in mouse at 25 mg/kg, po by LC/MS analysis; type: ADME, organism-based; design: time < 24 hr, dose 25 mg/kg, route oral; conditions: plasma; procedure, shortened: as §3
[11] = Clearance in mouse at 5 mg/kg, iv by LC/MS analysis; type: ADME, organism-based; design: dose 5 mg/kg, route intravenous; conditions: in vivo; procedure, shortened: as §3
[12] = Intrinsic clearance in rat liver microsomes by LC/MS/MS analysis; type: ADME; conditions: read-out: CLH; procedure, shortened: as §2
[13] = Volume of distribution at steady state in mouse at 5 mg/kg, iv by LC/MS analysis; type: ADME, organism-based; design: dose 5 mg/kg, route intravenous; conditions: in vivo, read-out: Vdss; procedure, shortened: as §3
[14] = Intrinsic clearance in human liver microsomes by LC/MS/MS analysis; type: ADME; conditions: read-out: CLH; procedure, shortened: as §2
[15] = AUC (0 to 24 hrs) in mouse at 5 mg/kg, iv and 75 mg/kg, po by LC/MS analysis; type: ADME, organism-based; conditions: plasma
[16] = tested on: THP-1; assay: Cytotoxicity against human THP1 cells; type: cell-based
[17] = Elimination half life in mouse at 5 mg/kg, iv and 75 mg/kg, po by LC/MS analysis; type: ADME, organism-based; conditions: in vivo, read-out: beta t1/2 (converted)
[18] = tested on: Mycobacterium tuberculosis; assay: Antitubercular activity against Mycobacterium tuberculosis H37Rv infected in Balb/c mouse model assessed as log CFU reduction at 100 mg/kg, po qd administered for 28 days relative to untreated control; type: functional, organism-based; design: dose 100 mg/kg; procedure, shortened: as §4
[19] = tested on: Mycobacterium tuberculosis; assay: Ratio of isoniazid MIC50 to compound MIC50 against Mycobacterium tuberculosis H37Rv ATCC 27294; type: functional; procedure, shortened: as §1

Compound	solubility thermodynamic at 24 h [1] [µM]	MIC50 [2] [µM]	microsomal CLint [3] [µL/min/mg]	further results
Cc1cc(C)c2cc(C(=O)NC3CCN(C)CC3)[nH]c2c1	> 10000	> 20	–	–
CC1CCC(NC(=O)c2cc3cc(Cl)c(Cl)cc3[nH]2)CC1 (stereo not given)	–	0.16 (≈ 0.052 µg/mL)	73.3	–
C[C@H]1CCCC[C@H]1NC(=O)c1cc2c(F)cc(F)cc2[nH]1	< 4	0.28 (≈ 0.0819 µg/mL)	660	–
Cc1cc2[nH]c(C(=O)N[C@@H]3CCCC[C@@H]3C)cc2c(C)n1	–	> 20	–	–
CC1CCC(NC(=O)c2cc3c(Cl)cccc3[nH]2)CC1 (stereo not given)	–	0.19 (≈ 0.0553 µg/mL)	462	–
CC1(C)CCC(NC(=O)c2cc3c(F)cc(F)cc3[nH]2)CC1	< 4	0.023 (≈ 0.00705 µg/mL)	132	Cmax [4]: 4.21 µM; half-life [5]: 4.47 h; FC [6]: 2.4; FC [7]: 4.6; bioavailability [8]: 51%; half-life [9]: 5.18 h; AUC(0-t) at 24 h [10]: 35.5 µM·h; clearance [11]: 18.7 mL/min/kg; microsomal CLint [12]: 87 µL/min/mg; Vd [13]: 2.24 L/kg; microsomal CLint [14]: 3.4 µL/min/mg
CC1CCC(NC(=O)c2cc3c(Cl)c(Cl)ccc3[nH]2)CC1 (stereo not given)	–	0.22 (≈ 0.0716 µg/mL)	60.8	–
Cc1cc(C)c2c(c1)NC(C(=O)N[C@@H]1CCCC[C@@H]1C)C2 (stereo not given in full)	< 4	1.24 (≈ 0.355 µg/mL)	–	–
CC1CCC(NC(=O)c2cc3cccc(Cl)c3[nH]2)CC1 (stereo not given)	–	1.49 (≈ 0.433 µg/mL)	1040	–
CC1CCC(NC(=O)c2cc3ccc(Cl)c(Cl)c3[nH]2)CC1 (stereo not given)	–	0.97 (≈ 0.315 µg/mL)	308	–
CC1CCC(NC(=O)c2cc3ccc(Cl)cc3[nH]2)CC1 (stereo not given)	–	0.23 (≈ 0.0669 µg/mL)	433	–
Cc1nc(C)c2cc(C(=O)N[C@@H]3CCCC[C@@H]3C)[nH]c2n1	143 (≈ 41 µg/mL)	> 20	–	–
CCC(CC)NC(=O)c1cc2c(C)cc(C)cc2[nH]1	< 4	4.33 (≈ 1.12 µg/mL)	–	–
Cc1cc(C)c2nc(C(=O)N[C@@H]3CCCC[C@@H]3C)[nH]c2c1	–	> 20	–	–
CC1CCC(NC(=O)c2cc3cc(Cl)cc(Cl)c3[nH]2)CC1 (stereo not given)	–	0.41 (≈ 0.133 µg/mL)	187	–
C[C@H]1CC[C@H](NC(=O)c2cc3c(Cl)cc(Cl)cc3[nH]2)CC1	< 4	0.14 (≈ 0.0455 µg/mL)	3.4	AUC(0-t) [15]: 89.1 µM·h; FC [7]: 0.88; Activity [16]: > 20 µM; microsomal CLint [12]: 30.5 µL/min/mg; half-life [17]: 5.29 h; microsomal CLint [14]: 10 µL/min/mg
O=C(NC1CCC(F)(F)CC1)c1cc2c(Cl)cc(Cl)cc2[nH]1	< 4	0.85 (≈ 0.295 µg/mL)	23	microsomal CLint [12]: 38.8 µL/min/mg; microsomal CLint [14]: 7.8 µL/min/mg
Cc1cc(C)c2cc(C(=O)NCC(C)C)[nH]c2c1	–	11.8 (≈ 2.9 µg/mL)	–	–
CC1CCC(NC(=O)c2cc3c(Cl)ccc(Cl)c3[nH]2)CC1 (stereo not given)	–	> 20	40.4	–
CC[C@@H](CO)NCCN[C@@H](CC)CO	–	–	–	Activity [18]: Active
CC1CCC(NC(=O)c2cc3c(Cl)cc(F)cc3[nH]2)CC1 (stereo not given)	< 4	0.18 (≈ 0.0556 µg/mL)	77	–

Compound	solubility thermodynamic at 24 h [1] [µM]	MIC50 [2] [µM]	microsomal CLint [3] [µL/min/mg]	further results
Cc1cc(C)c2cc(C(=O)N[C@@H]3CCCC[C@@H]3C)[nH]c2c1	< 4	0.079 (≈ 0.0225 µg/mL)	433	Ratio [19]: 4
Cc1cc(C)c2cc(C(=O)NC3CCCCC3)[nH]c2c1	< 4	0.82 (≈ 0.222 µg/mL)	–	–
COCCNC(=O)c1cc2c(C)cc(C)cc2[nH]1	620 (≈ 153 µg/mL)	> 20	–	–
CC1(C)CCC(NC(=O)c2cc3c(Cl)cc(Cl)cc3[nH]2)CC1	< 4	0.015 (≈ 0.00509 µg/mL)	13	Cmax [4]: 3.51 µM; AUC(0-t) [15]: 70.3 µM·h; half-life [5]: 5.25 h; FC [6]: 2.6; FC [7]: 4.79; bioavailability [8]: 53%; half-life [9]: 5.96 h; AUC(0-t) at 24 h [10]: 33.9 µM·h; Activity [16]: > 20 µM; clearance [11]: 18.1 mL/min/kg; microsomal CLint [12]: 139 µL/min/mg; Vd [13]: 4.11 L/kg; half-life [17]: 8.14 h; microsomal CLint [14]: 59 µL/min/mg
C[C@H]1CC[C@H](NC(=O)c2cc3c(F)cc(F)cc3[nH]2)CC1	< 4	0.16 (≈ 0.0468 µg/mL)	149	–
Cc1cc(C)c2cc(C(=O)NC(C)C)[nH]c2c1	20 (≈ 4.61 µg/mL)	> 20	–	–
Cc1cc(C)c2cc(C(=O)NCCC(C)C)[nH]c2c1	–	3.26 (≈ 0.842 µg/mL)	–	–
CCC(C)NC(=O)c1cc2c(C)cc(C)cc2[nH]1 (stereo not given)	22 (≈ 5.38 µg/mL)	9.33 (≈ 2.28 µg/mL)	–	–
Cc1cc(C)c2cc(C(=O)NC3CCOCC3)[nH]c2c1	17 (≈ 4.63 µg/mL)	> 20	–	–
C[C@H]1CC[C@@H](NC(=O)c2cc3c(Cl)cc(Cl)cc3[nH]2)CC1	< 4	0.18 (≈ 0.0585 µg/mL)	47	–
CC1CCC(NC(=O)c2cc3c(F)cc(Cl)cc3[nH]2)CC1 (stereo not given)	< 4	0.19 (≈ 0.0587 µg/mL)	28	–
CC1CCC(NC(=O)c2cc3cc(Cl)ccc3[nH]2)CC1 (stereo not given)	–	1.29 (≈ 0.375 µg/mL)	122	–
Cc1cc(C)c2cc(C(=O)Nc3ccccc3)[nH]c2c1	< 4	16 (≈ 4.23 µg/mL)	–	–
C[C@H]1CCCC[C@H]1NC(=O)c1cc2c(Cl)cc(Cl)cc2[nH]1	< 4	0.053 (≈ 0.0172 µg/mL)	89	–
Cc1cc(C)c2cc(C(=O)NC3CCCCC3O)[nH]c2c1 (stereo not given)	56 (≈ 16 µg/mL)	8.9 (≈ 2.55 µg/mL)	–	–
CC1CCC(NC(=O)c2cc3c(Cl)cc(Cl)cc3[nH]2)CC1 (stereo not given)	< 4	0.15 (≈ 0.0488 µg/mL)	37	Cmax [4]: 7.23 µM; half-life [5]: 6.89 h; bioavailability [8]: 48%; half-life [9]: 4.2 h; AUC(0-t) at 24 h [10]: 30.4 µM·h; clearance [11]: 20.1 mL/min/kg; Vd [13]: 2.2 L/kg
Cc1cc(C)c2cc(C(=O)NC3CCCCCC3)[nH]c2c1	< 4	0.1 (≈ 0.0284 µg/mL)	–	–
Cc1cc(C)c2cc(C(=O)N(C)C3CCCCC3)[nH]c2c1	–	> 20	–	–
NNC(=O)c1ccncc1 [ISONIAZID]	–	0.33 (≈ 0.0453 µg/mL)	–	–
CC1CCC(NC(=O)c2cc3c(F)cc(F)cc3[nH]2)CC1 (stereo not given)	< 4	0.3 (≈ 0.0877 µg/mL)	866	–
Cc1cc(C)c2cc(C(=O)N[C@@H]3CCCC[C@@H]3C)n(C)c2c1	–	> 20	–	–
